Source: ChEMBL document CHEMBL1137377, “Evaluation of azasterols as anti-parasitics” (J Med Chem, 2006)

How the values were obtained:
[1] = test system: KB; assay: Cytotoxicity against KB cell line; format: functional; conditions: Homo sapiens, read-out: TD50 (the source's name)
[2] = test system: Trypanosoma cruzi; assay: Antitrypanosomal activity against Trypanosoma cruzi trypomastigotes in CD1 mouse macrophage; format: functional; conditions: read-out: ED50 (the source's name)
Outline: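 Starch-induced CD1 peritoneal macrophages plated at 4 × 10^5/mL, infected after 24 h with T. cruzi Tulahuan LAC-Z trypomastigotes. 24 h later, drug exposure for 3 days. ED50 by curve fitting.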

[3] = test system: Trypanosoma brucei rhodesiense; assay: Antitrypanosomal activity against Trypanosoma brucei rhodesiense trypomastigotes; format: functional; conditions: read-out: ED50 (the source's name)
Outline: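 Bloodstream-form STIB900 trypomastigotes grown in HMI-18 + 15% HIFCS at 37 °C, 5% CO2. Seeded at 2 × 10^5/mL onto drug dilutions (top 30 µg/mL) for 72 h. Alamar Blue read 5-6 h later by fluorescence (ex/em 530/585 nm). ED50 by curve fitting.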

[4] = test system: Plasmodium falciparum; assay: Antimalarial activity against Plasmodium falciparum 3D7; format: functional, organism-based
Outline: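 Synchronized ring-stage 3D7 culture at 1% parasitemia in RPMI 1640, 5% hematocrit, 37 °C, 5% CO2. Top final drug concentration 30 µg/mL. After 24 h, (3H)-hypoxanthine added (0.2 µCi/well), then 48 h further incubation. Plates freeze/thawed and harvested, and hypoxanthine uptake counted. ED50 by curve fitting.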

[5] = test system: Plasmodium falciparum; assay: Antimalarial activity against Plasmodium falciparum K1; format: functional, organism-based; conditions: read-out: ED50 (the source's name)
[6] = test system: Leishmania donovani; assay: Antileishmanial activity against Leishmania donovani amastigotes in CD1 mouse macrophage; format: functional, organism-based; conditions: read-out: ED50 (the source's name)
Outline: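 Peritoneal macrophages from starch-induced CD1 mice, kept 24 h in RPMI1640 + 10% HIFCS at 37 °C, 5% CO2. Infected with L. donovani MHOM/ET/67/L82 amastigotes from hamster spleen at 5 parasites:1 macrophage. After 24 h, drug exposure for 5 days, overlay replaced day 3. Top concentration 30 µg/mL, quadruplicate. Slides methanol-fixed, Giemsa-stained, counted microscopically. ED50 by curve fitting.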

[7] = read-out: ED50 (the source's name)

SMILES	CC50 [1] [µM]	EC50 [2] [µM]	EC50 [3] [µM]	EC50 [4, 7] [µM]	EC50 [5] [µM]	EC50 [6] [µM]	EC50 ([4]; read-out: EC50) [µM]
COC(=O)CCCCCNC[C@@H](C)[C@H]1CC[C@H]2C3CC=C4C[C@@H](O)CC[C@]4(C)[C@H]3CC[C@]12C (stereo partly drawn)	6.09	< 2.41	2.15	1.31	0.5		
CC(=O)O[C@H]1CC[C@@]2(C)C(=CCC3[C@@H]4CC[C@H]([C@H](C)CNCCCC[C@H](NC(=O)OCc5ccccc5)C(=O)OCc5ccccc5)[C@@]4(C)CC[C@@H]32)C1 (stereo partly drawn)	29.8	1.71	0.619	0.839	0.069		
COc1cc([C@@H]2c3cc4c(cc3[C@H](O)[C@H]3COC(=O)[C@H]23)OCO4)cc(OC)c1OC [PODOFILOX]	0.001				0.1		
COC(=O)CNC[C@@H](C)[C@H]1CC[C@H]2C3CC=C4C[C@@H](O)CC[C@]4(C)[C@H]3CC[C@]12C (stereo partly drawn)	45	< 2.75	4.91	40.6	22.2		
COC(=O)CNC(=O)[C@@H](C)[C@H]1CC[C@H]2C3CC=C4C[C@@H](OC(C)=O)CC[C@]4(C)[C@H]3CC[C@]12C (stereo partly drawn)	> 653	42.2	24	60	9.6	> 65	
COC(=O)CCCNC(=O)[C@@H](C)[C@H]1CC[C@H]2C3CC=C4C[C@@H](OC(C)=O)CC[C@]4(C)[C@H]3CC[C@]12C (stereo partly drawn)	> 615	4.7	9.15	16.2	11.6	> 62	
C[C@H](CNCC[C@H](NC(=O)OC(C)(C)C)C(=O)O)[C@H]1CC[C@H]2C3CC=C4C[C@@H](O)CC[C@]4(C)[C@H]3CC[C@]12C (stereo partly drawn)	> 563	< 2.08	> 56	36.6	38.1		
COC(=O)CCCCCCCNC(=O)[C@@H](C)[C@H]1CC[C@H]2C3CC=C4C[C@@H](OC(C)=O)CC[C@]4(C)[C@H]3CC[C@]12C (stereo partly drawn)	> 552	> 55	0.607	21.5	2.87	> 55	
COC(=O)CCCCNC(=O)[C@@H](C)[C@H]1CC[C@H]2C3CC=C4C[C@@H](OC(C)=O)CC[C@]4(C)[C@H]3CC[C@]12C (stereo partly drawn)	> 598	2.43	3.01	0.74	8.43	> 60	
COC(=O)[C@H](CCCCNC[C@@H](C)[C@H]1CC[C@H]2C3CC=C4C[C@@H](OC(C)=O)CC[C@]4(C)[C@H]3CC[C@]12C)NC(=O)OCc1ccccc1 (stereo partly drawn)	5.35	< 1.71	0.753	0.799	0.215		
COC(=O)CCCCCCCNC[C@@H](C)[C@H]1CC[C@H]2C3CC=C4C[C@@H](O)CC[C@]4(C)[C@H]3CC[C@]12C (stereo partly drawn)	6.17	2.64	0.308	0.349	0.062		
COC(=O)CCCCCNC[C@@H](C)[C@H]1CC[C@H]2C3CC=C4C[C@@H](OC(C)=O)CC[C@]4(C)[C@H]3CC[C@]12C (stereo partly drawn)	15.6	20.5	0.033	7.37		21.9	
CC(=O)O[C@H]1CC[C@@]2(C)C(=CCC3[C@@H]4CC[C@H]([C@H](C)CNCCCC(=O)O)[C@@]4(C)CC[C@@H]32)C1 (stereo partly drawn)	505	12.6	54.6	> 65		> 65	
COC(=O)CCNC(=O)[C@@H](C)[C@H]1CC[C@H]2C3CC=C4C[C@@H](OC(C)=O)CC[C@]4(C)[C@H]3CC[C@]12C (stereo partly drawn)	597	3.46	6	17.4	19.1	> 63	
COC(=O)CCCNC[C@@H](C)[C@H]1CC[C@H]2C3CC=C4C[C@@H](OC(C)=O)CC[C@]4(C)[C@H]3CC[C@]12C (stereo partly drawn)	19.2	24.7	0.012	15.4		3.19	
COC(=O)CCCCCCNC[C@@H](C)[C@H]1CC[C@H]2C3CC=C4C[C@@H](OC(C)=O)CC[C@]4(C)[C@H]3CC[C@]12C (stereo partly drawn)	11.2	53.5	0.025	3.49		9.5	
COC(=O)CCCCCCNC(=O)[C@@H](C)[C@H]1CC[C@H]2C3CC=C4C[C@@H](OC(C)=O)CC[C@]4(C)[C@H]3CC[C@]12C (stereo partly drawn)	> 566	10.8	7.91	14.4	1.26	> 57	
C[C@H](CNCCCCCC(=O)O)[C@H]1CC[C@H]2C3CC=C4C[C@@H](O)CC[C@]4(C)[C@H]3CC[C@]12C (stereo partly drawn)	> 673	56.3	> 67	> 67		54.5	
COC(=O)CCCNC[C@@H](C)[C@H]1CC[C@H]2C3CC=C4C[C@@H](O)CC[C@]4(C)[C@H]3CC[C@]12C (stereo partly drawn)	1.55	< 2.57	5.05	7.53	1.95		
COC(=O)CCNC[C@@H](C)[C@H]1CC[C@H]2C3CC=C4C[C@@H](OC(C)=O)CC[C@]4(C)[C@H]3CC[C@]12C (stereo partly drawn)	17.4	28.9	0.302	> 65.3		22.8	
C[C@H](CNCCCC[C@H](NC(=O)OCc1ccccc1)C(=O)O)[C@H]1CC[C@H]2C3CC=C4C[C@@H](O)CC[C@]4(C)[C@H]3CC[C@]12C (stereo partly drawn)	> 504	9.52	> 50	16.7	6.29		
COC(=O)CCCCCCCNC[C@@H](C)[C@H]1CC[C@H]2C3CC=C4C[C@@H](OC(C)=O)CC[C@]4(C)[C@H]3CC[C@]12C (stereo partly drawn)	10	28.7	0.098	2.64		14.8	
C[C@H](CNCC(=O)O)[C@H]1CC[C@H]2C3CC=C4C[C@@H](O)CC[C@]4(C)[C@H]3CC[C@]12C (stereo partly drawn)	> 770	> 77	> 77	> 77		> 77	
C[C@H](C(=O)NCCCC(=O)O)[C@H]1CC[C@H]2C3CC=C4C[C@@H](O)CC[C@]4(C)[C@H]3CC[C@]12C (stereo partly drawn)	616	39.8	49.8			29.2	45.6
C[C@H](C(=O)NCCCCCCCC(=O)O)[C@H]1CC[C@H]2C3CC=C4C[C@@H](O)CC[C@]4(C)[C@H]3CC[C@]12C (stereo partly drawn)	377	6.5	0.431	> 62		25.8	
CC(=O)O[C@H]1CC[C@@]2(C)C(=CCC3[C@@H]4CC[C@H]([C@H](C)C(=O)NCCCC[C@H](NC(=O)OCc5ccccc5)C(=O)OCc5ccccc5)[C@@]4(C)CC[C@@H]32)C1 (stereo partly drawn)	> 400	> 24	0.01	3.4		> 40	
